An excerpt weighted towards active compounds, which were near 1.9% of everything screened.
TDP2 absorb – blocks human TDP2 phosphodiesterase activity; O95551; recombinant TDP2, T5PNP hydrolysis, p-nitrophenol absorbance 415 nm; inhibition, % at 12.8 µM; 370,000 tested, 0.34% active;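 active = inhibition above the mean of all tested compounds plus 3 SD, set per campaign, cut at about 25% in these data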
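Assay system: recombinant human TDP2 / Reagent: T5PNP substrate at 5 mM, a TopII-DNA adduct mimic / Measured by: epi absorbance from released p-nitrophenol / Evaluation: % inhibition relative to enzyme-containing and enzyme-free wells / Control set: enzyme-free and DMSO wells / Replicates: each compound tested once, singlicate / Schedule: enzyme reaction with compound for 2 h at 37 °C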
MBD2 DNA inh – inhibitors of human MBD2 binding to methylated oligonucleotide | TR-FRET | inhibition, % at 4.4 µM | 370,000 tested, 0.31% active | AID 686964; in the data active = inhibition above about 13%
LEDGF integ inh – blocks HIV-1 LEDGF/p75-dependent DNA integration; TR-FRET IN-LEDGF/p75 DNA integration, Eu/Cy5; inhibition, % at 3.7 µM; 370,000 tested, 0.64% active; AID 743269;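 active = inhibition above the screen-wide mean plus 3 SD, cut at about 13% in these data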;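 note: signal is the Cy5 over europium emission ratio at 671 and 618 nm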
UHRF1 MBD2 ctr – UHRF1 methyl-DNA binding inhibition; Q96T88; inhibition, % at 4.4 µM; UHRF1 binding to methylated oligo, TR-FRET; AID 687016; 370,000 tested, 0.75% active;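 note: UHRF1 SRA domain binding a hemimethylated CpG hairpin DNA probe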
DDE Tn7 FP inh – DD(E)-Tn7 binding inhibition, primary FP screen; P02675; FP displacement of FITC-Tn7 peptide from fibrin DD(E); 0% = median of compound wells per plate; inhibition, % at 8.3 µM; 370,000 tested, 0.13% active; AID 720508;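 active = inhibition above the mean of compounds falling within the control limits plus 3 SD of them, cut at about 14% in these data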
Target sequence (P02675 whole entry, looked up): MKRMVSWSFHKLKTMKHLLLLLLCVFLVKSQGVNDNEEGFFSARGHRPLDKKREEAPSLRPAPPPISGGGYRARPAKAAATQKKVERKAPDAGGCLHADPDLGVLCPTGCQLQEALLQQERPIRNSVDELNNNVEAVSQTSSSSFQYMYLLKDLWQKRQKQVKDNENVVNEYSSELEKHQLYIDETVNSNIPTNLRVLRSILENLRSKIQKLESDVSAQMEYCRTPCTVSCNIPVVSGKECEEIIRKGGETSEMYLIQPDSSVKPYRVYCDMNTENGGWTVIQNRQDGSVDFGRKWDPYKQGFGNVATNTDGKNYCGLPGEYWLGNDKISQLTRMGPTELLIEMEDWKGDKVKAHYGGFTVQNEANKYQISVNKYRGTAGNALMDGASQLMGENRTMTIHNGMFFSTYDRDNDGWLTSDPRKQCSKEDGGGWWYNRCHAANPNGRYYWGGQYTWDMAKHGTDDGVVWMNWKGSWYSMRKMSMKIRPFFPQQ
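Measure: % inhibition scaled between sample-field median and high-control FP; Test system: human fibrin DD(E); Quantity: 2 µM final DD(E) protein; Doses: one dose, 8.3 µM nominal; Schedule: compound with protein 10 min, then 3 h after probe, room temperature; Detection: fluorescence polarization; Medium: Tris buffer with calcium and detergent, pH 7.8.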
Tn6 DDE FP – disrupts Tn6 cyclic peptide binding to fibrin D-Dimer-E complex; AID 720509; Fibrin DD(E) TRITC-Tn6 fluorescence polarization displacement; P02675; 370,000 tested, 0.21% active; inhibition, % at 8.3 µM;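 active = inhibition above a per-campaign cutoff: mean of compounds within control limits plus 3 SD, cut at about 15% in these data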
UHRF1 DNA bind – UHRF1 methyl-oligo binding inhibition as MBD2 counter-screen; shares compounds with MBD2 DNA inh; 1,000 tested, 25% active; UHRF1 binding to methylated oligonucleotide, TR-FRET; inhibition, % at 4.4 µM; AID 720530;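 note: UHRF1 SRA domain binding a labeled hemimethylated CpG hairpin DNA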
MBD2 DBD conf – confirmation of human MBD2-DBD methylated oligonucleotide binding inhibitors. TR-FRET MBD2-DBD binding to methylated oligonucleotide. inhibition, % at 4.4 µM. shares compounds with MBD2 DNA inh. 1,000 tested, 26% active; in the data active = inhibition above about 14%
TDP2 confirm – confirmation of human TDP2 inhibitors; inhibition, % at 12.8 µM; recombinant human TDP2, absorbance read-out; 1,100 tested, 22% active; shares compounds with TDP2 absorb; in the data active = inhibition above about 25%
IN multimer act – HIV-1 integrase multimerization activation, counter-screen. AID 1053131. shares compounds with LEDGF integ inh. 2,000 tested, 17% active. activation, % at 7.7 µM. TR-FRET HIV-1 integrase multimerization, biochemical; in the data active = activation above about 8.9%
TRFRET interf – optically interferes with TR-FRET readout in LEDGF counter-screen. shares compounds with LEDGF integ inh. TR-FRET optical interference counterscreen, HIV-1 IN multimerization. inhibition, % at 7.7 µM. 2,000 tested, under 10 active;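 active = inhibition above the mean over all tested compounds plus 3 SD, which no compound reached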
LEDGF integ conf – LEDGF/p75-dependent HIV-1 integration inhibition, confirmation | shares compounds with LEDGF integ inh | TR-FRET LEDGF/p75-dependent HIV-1 integration, biochemical | inhibition, % at 3.7 µM | 2,000 tested, 36% active; in the data active = inhibition above about 14%
Numbers stand for hits; 0 = inactive; - = no result shown. Cut-off read from the data, not from the text of the source, unless noted: active = inhibition above about 21%; inactive = the rest.

SMILES	TDP2 absorb	MBD2 DNA inh	LEDGF integ inh	UHRF1 MBD2 ctr	DDE Tn7 FP inh	Tn6 DDE FP	UHRF1 DNA bind	MBD2 DBD conf	IN multimer act	TRFRET interf	LEDGF integ conf	others
COc1ccc(Br)cc1/C=c1\sc2nc(-c3ccco3)nn2c1=O	0	23	24	71	0	0	22	0	0	0	15
COc1ccc(CN2C(=O)CCC2(C)c2nnnn2-c2c(C)cccc2C)cc1OC (centres undefined)	0	0	0	0	0	0	-	-	-	-	-
c1coc(-c2ccc3nncn3c2)c1	0	39	57	76	0	0	62	34	23	0	73
O=C(O)COc1ccc2c(c1)O/C(=C\c1ccco1)C2=O	0	15	41	63	0	0	42	0	27	0	46
CCN(CC)c1ccc(NC(=O)CCS(=O)(=O)c2ccc(Br)cc2)c(C)c1	0	25	17	54	0	0	63	30	35	0	0
O=C(/C=C/c1ccco1)NC(=S)Nc1cccc(C(=O)O)c1	0	17	44	70	0	0	56	18	0	0	16
Cc1ccc(OCc2nnc(SCC(=O)Nc3ccc4c(c3)OCO4)n2Cc2ccco2)cc1	0	0	0	0	0	0	-	-	-	-	-
COC(=O)c1sc2nc(-c3ccco3)ccc2c1N	0	16	52	55	0	0	0	0	0	0	0
O=C(c1cnn2c(C(F)F)cc(C3CC3)nc12)N1CCCC1	0	0	0	0	0	0	-	-	-	-	-
O=[N+]([O-])c1cccc(OC[C@@H](O)CN2CCC(C(O)(c3ccccc3)c3ccccc3)CC2)c1	0	0	0	0	0	0	-	-	-	-	-
O=S(=O)(Nc1nc(-c2ccco2)c(-c2ccco2)s1)c1ccc(F)cc1F	0	23	35	59	0	0	0	0	0	0	0
NC1=NC(=O)/C(=C\c2ccco2)S1	0	24	62	68	0	0	47	24	30	0	50
COc1ccc(-c2cc(=O)n(CCC#N)[nH]2)cc1	92	18	42	0	0	0	0	0	0	0	0	TDP2 confirm=0
CCCOc1ccc(C2=NNC(=O)CC2)cc1	0	0	0	0	0	0	-	-	-	-	-
CC1=C(C(=O)N(C(C)C)C(C)C)CC(CC(=O)NCCCN(C)C)C(=O)N1CCCN1CCCC1=O (centres undefined)	0	0	0	0	0	0	-	-	-	-	-
Cc1cc(/C=C2\SC(=O)NC2=O)c(C)n1-c1ccc(N(C)C)cc1	0	17	42	39	0	0	0	0	0	0	0
O=C(CCc1nc(-c2ccc(Cl)cc2)no1)OCc1ccc(Br)cc1	40	15	16	28	0	0	0	0	0	0	0	TDP2 confirm=0
O=C(NCc1ccccc1)C(c1ccc(C(F)(F)F)cc1)n1c(=O)c(-c2cc3ccccc3[nH]2)nc2ccccc21 (centres undefined)	0	0	0	0	0	0	-	-	-	-	-
CN(CCC#N)C(=O)COC(=O)c1c2c(nc3ccccc13)/C(=C\c1ccco1)CC2	0	20	50	41	0	0	35	29	21	0	70
COC(=O)[C@]12C[C@H](CC(=O)N3CCSCC3)C(=O)N(Cc3ccc4c(c3)OCO4)C1=C[C@H](C(C)(C)C)O[C@@H]2C	0	0	0	0	0	0	-	-	-	-	-
CC(C)c1ccc(Oc2cccc3c2S(=O)(=O)N([C@H](C)c2ccccc2)C[C@@H](COCc2ccccc2)O3)cc1	0	0	0	0	0	0	-	-	-	-	-
O=C(N[C@@H](Cc1cccnc1)C(=O)N1CCC[C@H]1C(=O)NCc1ccccc1)c1ccc(Cl)c(Cl)c1	0	0	0	0	0	0	-	-	-	-	-
CCCCc1nc2ccccc2c(NC(=O)CN2CCCC2)c1CCC	0	0	0	0	0	0	-	-	-	-	-
COc1cc(/C=C2\CCc3c2nc2ccccc2c3C(=O)O)cc(OC)c1OC	0	26	26	48	0	0	34	14	0	0	34
COC(=O)[C@@]12CCCCC=C1N(CCc1ccc(Cl)cc1)C(=O)[C@H]2CC(=O)NCC12CC3CC(CC(C3)C1)C2	0	0	0	0	0	0	-	-	-	-	-
SMILES	TDP2 absorb	MBD2 DNA inh	LEDGF integ inh	UHRF1 MBD2 ctr	DDE Tn7 FP inh	Tn6 DDE FP	UHRF1 DNA bind	MBD2 DBD conf	IN multimer act	TRFRET interf	LEDGF integ conf	others
FC(F)(F)C1=Nc2cccc3cccc(c23)N1	0	34	79	54	0	0	0	0	57	0	57
CCN(C(=O)COC(=O)CNC(=O)c1sc2ccccc2c1Cl)C1CCCCC1	0	0	0	0	0	0	-	-	-	-	-
Cc1cc(NS(=O)(=O)c2ccc(NC(=S)NC(=O)c3cccnc3)cc2)no1	0	27	26	65	0	0	0	0	0	0	0
COC(=O)C1=C(C)N(CC(C)C)C(=S)NC1c1ccc(-c2ccccc2)cc1 (centres undefined)	0	0	0	0	0	0	-	-	-	-	-
C[C@@H]1C[C@H]2O[C@@H]2/C=C\C=C\C(=O)Cc2cc(O)cc(O)c2C(=O)O1	0	0	0	0	0	0	-	-	-	-	-
COc1ccc(Cl)cc1Nc1nc(NCCO)nc(N2CCCC2)n1	0	17	24	72	0	0	0	0	0	0	0
C=C1c2cccc(O)c2C(O)=C2C(=O)[C@]3(O)C(O)=C(C(N)=O)C(=O)[C@@H](N(C)C)[C@@H]3[C@@H](O)[C@H]12	0	91	85	98	0	0	21	0	50	0	63
O=S(=O)(c1ccc(Br)s1)N1CCC(c2nc3ccccc3o2)CC1	0	0	0	0	0	0	-	-	-	-	-
CCc1ccccc1N=Nc1c(N)[nH]n(-c2ccccc2)c1=O	0	0	0	0	0	0	-	-	-	-	-
Cc1cc(=O)n(C2CCS(=O)(=O)C2)[nH]1 (centres undefined)	70	14	22	0	0	0	0	0	0	0	0	TDP2 confirm=26
O=C(C1=C(O)C(=O)N(Cc2ccco2)C1c1cccs1)c1cccs1 (centres undefined)	0	0	0	0	0	0	-	-	-	-	-
CCCCCCCCN1C(=O)[C@@H](CC(=O)N2CCOCC2)C[C@@]2(C(=O)OC)C1=C[C@H](C(C)(C)C)O[C@@H]2C	0	0	0	0	0	0	-	-	-	-	-

High-throughput results: PubChem, The Scripps Research Institute Molecular Screening Center
